Results reported in ChEMBL document CHEMBL1139027, “Design and synthesis of potent and subtype-selective PPARalpha agonists” (Bioorg Med Chem Lett, 2006).

Assays:
[1] = target: T1, Peroxisome proliferator-activated receptor alpha (Homo sapiens, UniProt Q07869); experiment: Binding affinity to human PPAR alpha
T1 sequence (Q07869 whole entry): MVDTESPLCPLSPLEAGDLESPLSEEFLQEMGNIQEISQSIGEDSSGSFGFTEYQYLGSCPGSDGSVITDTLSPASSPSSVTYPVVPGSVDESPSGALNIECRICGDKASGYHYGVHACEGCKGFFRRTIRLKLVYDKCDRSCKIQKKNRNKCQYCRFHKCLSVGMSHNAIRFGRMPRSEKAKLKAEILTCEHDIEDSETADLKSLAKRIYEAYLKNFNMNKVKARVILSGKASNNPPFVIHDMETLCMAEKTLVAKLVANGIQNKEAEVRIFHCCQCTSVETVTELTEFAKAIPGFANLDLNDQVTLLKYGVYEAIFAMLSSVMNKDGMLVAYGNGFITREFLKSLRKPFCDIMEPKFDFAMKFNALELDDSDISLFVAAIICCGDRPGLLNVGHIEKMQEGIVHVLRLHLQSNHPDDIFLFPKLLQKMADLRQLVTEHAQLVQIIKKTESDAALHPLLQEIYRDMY

[2] = target: T2, Peroxisome proliferator-activated receptor delta (Homo sapiens, UniProt Q03181); experiment: Binding affinity to human PPAR delta
T2 sequence (Q03181 whole entry): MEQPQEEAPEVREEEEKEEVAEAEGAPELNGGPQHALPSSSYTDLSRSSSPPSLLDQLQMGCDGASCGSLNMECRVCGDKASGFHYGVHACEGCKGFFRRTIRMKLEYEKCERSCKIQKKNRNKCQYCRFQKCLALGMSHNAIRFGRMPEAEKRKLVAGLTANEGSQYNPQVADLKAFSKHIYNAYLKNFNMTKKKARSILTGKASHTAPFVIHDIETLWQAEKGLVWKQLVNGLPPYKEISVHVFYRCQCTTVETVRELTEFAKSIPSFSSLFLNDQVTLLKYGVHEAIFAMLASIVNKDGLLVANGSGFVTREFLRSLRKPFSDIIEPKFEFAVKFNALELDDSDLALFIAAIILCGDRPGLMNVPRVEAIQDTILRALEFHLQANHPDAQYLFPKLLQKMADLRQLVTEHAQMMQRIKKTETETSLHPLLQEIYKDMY

[3] = target: T3, Peroxisome proliferator-activated receptor gamma (Homo sapiens, UniProt P37231)
T3 sequence (P37231 whole entry): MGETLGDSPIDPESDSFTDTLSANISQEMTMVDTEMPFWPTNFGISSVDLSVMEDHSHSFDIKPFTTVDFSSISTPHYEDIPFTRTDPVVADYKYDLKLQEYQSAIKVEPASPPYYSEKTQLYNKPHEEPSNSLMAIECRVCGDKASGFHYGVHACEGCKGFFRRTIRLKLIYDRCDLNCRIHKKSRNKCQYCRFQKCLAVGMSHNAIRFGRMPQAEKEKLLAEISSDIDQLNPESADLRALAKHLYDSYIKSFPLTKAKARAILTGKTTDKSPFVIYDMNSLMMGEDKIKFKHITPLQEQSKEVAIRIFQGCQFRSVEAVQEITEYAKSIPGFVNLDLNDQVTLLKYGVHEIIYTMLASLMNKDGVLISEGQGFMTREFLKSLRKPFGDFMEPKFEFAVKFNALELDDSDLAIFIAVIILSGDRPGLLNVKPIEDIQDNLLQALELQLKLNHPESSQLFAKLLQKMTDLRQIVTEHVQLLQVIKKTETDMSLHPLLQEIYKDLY

[4] = target: T1, Peroxisome proliferator-activated receptor alpha; experiment: Transactivation by human PPAR alpha in COS1 cells; assay type: functional, cell-based, COS-1
[5] = target: T3, Peroxisome proliferator-activated receptor gamma; assay type: functional, cell-based, COS-1
[6] = target: T2, Peroxisome proliferator-activated receptor delta; experiment: Transactivation by human PPAR delta in COS1 cells; assay type: functional, cell-based, COS-1
Cytochrome P450 2C9 = Cytochrome P450 2C9 (Homo sapiens, UniProt P11712)
Chain of Cytochrome P450 2C9 (P11712 whole entry): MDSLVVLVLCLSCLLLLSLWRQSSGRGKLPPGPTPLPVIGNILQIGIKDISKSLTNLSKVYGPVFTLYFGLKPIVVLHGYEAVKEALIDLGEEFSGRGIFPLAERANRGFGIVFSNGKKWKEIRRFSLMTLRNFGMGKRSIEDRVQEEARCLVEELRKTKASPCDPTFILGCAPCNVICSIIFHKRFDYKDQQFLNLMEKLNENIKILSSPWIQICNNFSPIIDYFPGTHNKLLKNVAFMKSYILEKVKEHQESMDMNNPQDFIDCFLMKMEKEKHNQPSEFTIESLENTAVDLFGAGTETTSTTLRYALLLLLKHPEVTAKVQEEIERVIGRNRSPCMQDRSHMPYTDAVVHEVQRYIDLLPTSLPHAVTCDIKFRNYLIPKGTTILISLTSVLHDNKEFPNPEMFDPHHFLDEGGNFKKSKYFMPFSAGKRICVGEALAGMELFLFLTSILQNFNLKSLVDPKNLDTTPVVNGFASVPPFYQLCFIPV

Syrian golden hamster [7] = experiment: Decrease in cholesterol level in Golden Syrian hamster at 100 mg/kg, po; assay type: functional, Mesocricetus auratus; set-up: scale not given: the % may be the effect or the level left
In short: (§1)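 Male Golden Syrian hamsters (120–150 g, n = 10) on normal rodent chow with free access to water. Sodium salts were given by oral gavage once daily for 9 days in 0.5% methylcellulose vehicle. Serum cholesterol and triglycerides were measured and reported as % change.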

Syrian golden hamster [8] = experiment: Decrease in triglyceride level in Golden Syrian hamster at 100 mg/kg, po; assay type: functional, Mesocricetus auratus; set-up: scale not given: the % may be the effect or the level left; in short: as §1
Canis familiaris [9] = experiment: Decrease in cholesterol level in Beagle dog at 50 mg/kg, po; assay type: functional, Canis lupus familiaris; set-up: scale not given: the % may be the effect or the level left
In short: (§2)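 Male beagle dogs (12–18 kg, n = 5) fed cholesterol-free chow ad libitum with free access to water. Compounds were suspended in 0.5% methylcellulose and gavaged daily for 14 days. Serum cholesterol is reported as a mean value, with final-day data compared against vehicle control.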

Canis familiaris [10] = experiment: Decrease in cholesterol level in Beagle dog at 4 mg/kg, po; assay type: functional, Canis lupus familiaris; set-up: scale not given: the % may be the effect or the level left; in short: as §2

Compound	IC50 [1]	IC50 ([2]; read-out: IC50)	IC50 [3]	EC50 ([4]; read-out: EC50)	further results
O=C(O)C(Cc1ccc(OCCCOc2ccc(Oc3ccc(F)cc3)cc2Cl)cc1)c1ccccc1 (centres undefined)	262 nM	1340 nM	Not Active		
CCC(CC)(Oc1ccc(OCCCOc2ccc(Oc3ccc(F)cc3)cc2Cl)cc1)C(=O)O	22 nM		Not Active	2.7 nM	IC50 [2]: Not Active; EC50 ([5]; cos-1): Not Active
CC[C@](C)(Oc1ccc(OCCCOc2ccc(Oc3ccc(F)cc3)cc2Cl)cc1)C(=O)O	6 nM	1090 nM	Not Active	3 nM	EC50 ([5]; cos-1): Not Active
CC[C@@](C)(Oc1ccc(OCCCOc2ccc(Oc3ccc(F)cc3)cc2Cl)cc1)C(=O)O	101 nM	2410 nM	Not Active	20 nM	EC50 ([5]; read-out: EC50): > 3000 nM
CCC(C)(Oc1ccc(OCCCOc2ccc(Oc3ccc(F)cc3)cc2Cl)cc1)C(=O)O (centres undefined)	5 nM			2.5 nM	IC50 [2]: Not Active; IC50 ([3]; read-out: IC50): 1240 nM; EC50 ([5]; cos-1): Not Active
CC(C)(Oc1ccc(OCCOc2ccc(Oc3ccc(F)cc3)cc2Cl)cc1)C(=O)O				62 nM	EC50 ([1]; read-out: EC50): 87 nM; EC50 [2]: Not Active; EC50 [3]: Not Active; EC50 ([6]; cos-1): Not Active; EC50 ([5]; cos-1): Not Active
O=C(O)CCc1ccc(OCCCOc2ccc(Oc3ccc(F)cc3)cc2Cl)cc1	675 nM	> 50 nM			
CCC1(CC)C=C(C(F)(F)F)c2cc(Cl)c(OCCCOc3ccc(O[C@](C)(CC)C(=O)O)cc3)cc2O1	125 nM		Not Active		IC50 [2]: Not Active
CC[C@@](C)(Oc1ccc(OCCCOc2ccc3c(C(F)(F)F)cc(=O)oc3c2Cl)cc1)C(=O)O	157 nM	3270 nM	Not Active		
CC[C@@](C)(Cc1ccc(OCCCOc2ccccc2Cl)cc1)C(=O)O	42 nM	4630 nM		54.1 nM	
CCCc1cc(Oc2ccc(F)cc2)ccc1OCCCOc1ccc(OC(C)(C)C(=O)O)cc1				51 nM	EC50 ([1]; read-out: EC50): 110 nM; EC50 ([2]; read-out: EC50): 106 nM; EC50 ([6]; read-out: EC50): 55 nM
CC[C@@](C)(Cc1ccc(OCCCOc2ccc3c(C(F)(F)F)cc(=O)oc3c2C)cc1)C(=O)O	49 nM	134 nM	Not Active	10 nM	
CCC(Cc1ccc(OCCCOc2ccc(Oc3ccc(F)cc3)cc2Cl)cc1)C(=O)O (centres undefined)	156 nM	1170 nM	Not Active		
CC(Cc1ccc(OCCCOc2ccc(Oc3ccc(F)cc3)cc2Cl)cc1)C(=O)O (centres undefined)	208 nM	4070 nM	Not Active		
CC[C@@](C)(Cc1ccc(OCCCOc2ccc(CC(F)(F)F)cc2Cl)cc1)C(=O)O	< 1 nM	> 70000 nM		< 1 nM	IC50 ([3]; read-out: IC50): > 6000 nM; EC50 ([5]; cos-1): Not Active; IC50 (Cytochrome P450 2C9): < 50 nM
CC[C@@](C)(Cc1ccc(OCCCOc2ccc3c(C)cc(O)nc3c2)cc1)C(=O)O	6090 nM		Not Active		IC50 [2]: Not Active
CC(C)(Oc1ccc(OCCCOc2ccc(Oc3ccc(F)cc3)cc2Cl)cc1)C(=O)O	30 nM	2390 nM		20 nM	EC50 ([6]; read-out: EC50): > 3000 nM
CCCc1cc(Oc2ccc(F)cc2)ccc1OCCCOc1ccc(C2SC(=O)NC2=O)cc1 (centres undefined)					EC50 [1]: Not Active; EC50 [2]: Not Active; EC50 ([4]; cos-1): Not Active; EC50 ([6]; cos-1): Not Active
CC(C)(Oc1ccc(OCCCCOc2ccc(Oc3ccc(F)cc3)cc2Cl)cc1)C(=O)O				35 nM	EC50 ([1]; read-out: EC50): 66 nM; EC50 ([2]; read-out: EC50): 545 nM; EC50 ([6]; read-out: EC50): 284 nM
CC(C)(Oc1cccc(OCCCOc2ccc(Oc3ccc(F)cc3)cc2Cl)c1)C(=O)O				21 nM	EC50 ([1]; read-out: EC50): 36 nM; EC50 [3]: Not Active
CCCC(Cc1ccc(OCCCOc2ccc(Oc3ccc(F)cc3)cc2Cl)cc1)C(=O)O (centres undefined)	130 nM	1130 nM	Not Active	454 nM	
O=C(O)C(Cc1ccc(OCCCOc2ccc(Oc3ccc(F)cc3)cc2Cl)cc1)C1CCC1 (centres undefined)	116 nM	1350 nM	Not Active	15 nM	EC50 ([5]; cos-1): Not Active
CC(C)(Oc1ccccc1OCCCOc1ccc(Oc2ccc(F)cc2)cc1Cl)C(=O)O					EC50 [1]: Not Active; EC50 [2]: Not Active; EC50 [3]: Not Active
CC(C)OC(=O)C(C)(C)Oc1ccc(C(=O)c2ccc(Cl)cc2)cc1 [FENOFIBRATE]					Activity (Syrian golden hamster [7]): -31%; Activity (Syrian golden hamster [8]): -30%; Activity (Canis familiaris [9]): -18%
CCC(C)(C)C(=O)O[C@H]1C[C@@H](C)C=C2C=C[C@H](C)[C@H](CC[C@@H]3C[C@@H](O)CC(=O)O3)[C@H]21 [SIMVASTATIN]					Activity (Canis familiaris [10]): -19%
